Results on four molecules are retold here after publication PMC7245552 (Cell chemical biology, 2020).

Data set [1] concerns K2P2.1 (TREK-1). The conditions noted are these: read-out: EC50 (ML335) activation, ref Lolicato et al., 2017; cited from earlier work.
For the next data set, the target named is T1, K2P2.1 I110D (Mus musculus, UniProt P97438, I125D).
T1 sequence (P97438 1-411 isoform P97438-2 I110D): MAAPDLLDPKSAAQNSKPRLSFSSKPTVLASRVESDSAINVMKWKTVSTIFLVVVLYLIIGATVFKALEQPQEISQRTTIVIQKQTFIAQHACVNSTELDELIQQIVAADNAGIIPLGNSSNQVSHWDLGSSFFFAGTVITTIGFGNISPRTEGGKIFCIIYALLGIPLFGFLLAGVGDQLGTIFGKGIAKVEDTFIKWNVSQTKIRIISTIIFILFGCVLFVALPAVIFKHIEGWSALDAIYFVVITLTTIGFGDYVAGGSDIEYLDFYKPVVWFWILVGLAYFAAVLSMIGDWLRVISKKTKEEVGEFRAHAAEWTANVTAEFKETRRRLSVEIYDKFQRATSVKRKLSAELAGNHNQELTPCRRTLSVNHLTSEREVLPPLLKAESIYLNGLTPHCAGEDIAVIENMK
In words: TEVC recordings in Xenopus oocytes, K2P2.1 I110D. The data set is classed as cell-based, Murine.

The target in another data set is T2, K2P2.1 I110D/N147D (Mus musculus, UniProt P97438, I125D/N162D).
T2 sequence (P97438 1-411 isoform P97438-2 I110D/N147D): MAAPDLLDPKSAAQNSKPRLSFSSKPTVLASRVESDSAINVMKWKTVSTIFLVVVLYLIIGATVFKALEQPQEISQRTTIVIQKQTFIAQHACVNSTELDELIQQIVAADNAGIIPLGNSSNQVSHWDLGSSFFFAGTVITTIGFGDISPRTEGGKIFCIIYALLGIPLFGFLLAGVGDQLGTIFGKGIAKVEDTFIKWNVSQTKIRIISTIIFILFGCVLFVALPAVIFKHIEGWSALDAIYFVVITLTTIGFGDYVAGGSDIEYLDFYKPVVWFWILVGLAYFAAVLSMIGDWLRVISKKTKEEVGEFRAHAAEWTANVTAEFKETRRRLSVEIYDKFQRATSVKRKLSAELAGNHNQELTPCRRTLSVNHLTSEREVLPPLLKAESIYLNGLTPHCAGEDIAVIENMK
In words: TEVC recordings in Xenopus oocytes, K2P2.1 I110D/N147D. Type of data set: cell-based, Murine. The conditions noted are these: I110D/N147D pair; T = 298K. The method, boiled down:
(§1)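 Coupling energy was computed as ΔΔGΩ = RT lnΩ, with R=1.987 cal mol−1 deg−1 and T=298 K. Inputs were RuR inhibition measurements by TEVC in X. laevis oocytes expressing murine mutant channels: −80 mV hold, 500 ms ramp −140 to +50 mV, ND96 perfusion. IC50s came from a Hill fit with coefficient −1.0, using ≥3 oocytes from ≥2 batches per point.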

The next data set has as its target T3, K2P2.1 I110E (Mus musculus, UniProt P97438, I125E).
T3 sequence (P97438 1-411 isoform P97438-2 I110E): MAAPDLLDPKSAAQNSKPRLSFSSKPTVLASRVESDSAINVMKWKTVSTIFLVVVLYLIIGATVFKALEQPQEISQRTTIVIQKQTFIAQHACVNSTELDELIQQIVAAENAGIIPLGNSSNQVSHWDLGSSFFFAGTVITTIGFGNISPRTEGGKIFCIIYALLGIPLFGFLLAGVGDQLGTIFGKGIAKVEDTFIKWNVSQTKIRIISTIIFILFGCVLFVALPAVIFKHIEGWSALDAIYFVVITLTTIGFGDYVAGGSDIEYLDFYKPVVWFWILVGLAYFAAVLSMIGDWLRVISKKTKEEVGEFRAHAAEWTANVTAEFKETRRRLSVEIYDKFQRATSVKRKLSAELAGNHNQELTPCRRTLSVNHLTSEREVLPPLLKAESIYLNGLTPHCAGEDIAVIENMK
Briefly: TEVC recordings in Xenopus oocytes, K2P2.1 I110E. Type of data set: cell-based, Murine. Conditions: K2P2.1 I110E versus K2P2.1 I110D. The method, boiled down: (§2)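 Murine channel cRNA (0.1–6 ng) injected into defolliculated stage V–VI X. laevis oocytes kept at 18°C in ND96 with antibiotics. TEVC 24–48 h later with constant ND96 perfusion; −80 mV hold, 500 ms ramp −140 to +50 mV. Ruthenium compounds were freshly dissolved in ND96. Block corrected for uninjected-oocyte basal current. ≥3 oocytes from ≥2 batches per point; IC50 from Hill fit, coefficient fixed −1.0.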

The target in another data set is T4, K2P2.1 I110D/N147E (Mus musculus, UniProt P97438, I125D/N162E).
T4 sequence (P97438 1-411 isoform P97438-2 I110D/N147E): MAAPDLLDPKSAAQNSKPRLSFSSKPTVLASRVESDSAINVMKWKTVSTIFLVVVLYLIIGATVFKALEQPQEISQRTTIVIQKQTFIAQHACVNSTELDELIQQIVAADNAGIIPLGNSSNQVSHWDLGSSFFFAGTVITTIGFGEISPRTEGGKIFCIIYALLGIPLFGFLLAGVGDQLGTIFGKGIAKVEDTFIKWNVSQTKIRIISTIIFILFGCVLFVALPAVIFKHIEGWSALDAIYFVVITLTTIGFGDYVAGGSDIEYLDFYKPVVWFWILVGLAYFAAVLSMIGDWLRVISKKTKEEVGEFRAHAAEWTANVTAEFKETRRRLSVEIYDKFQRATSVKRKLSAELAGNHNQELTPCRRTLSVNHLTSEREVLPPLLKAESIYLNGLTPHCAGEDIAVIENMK
In words: TEVC recordings in Xenopus oocytes, K2P2.1 I110D/N147E. Type of data set: cell-based, Murine. The conditions noted are these: I110D/N147E pair; T = 298K. The method, boiled down: as §1

Another data set deals with T5, K2P10.1 (TREK-2) (Mus musculus, UniProt Q8BUW1).
T5 sequence (Q8BUW1 1-535): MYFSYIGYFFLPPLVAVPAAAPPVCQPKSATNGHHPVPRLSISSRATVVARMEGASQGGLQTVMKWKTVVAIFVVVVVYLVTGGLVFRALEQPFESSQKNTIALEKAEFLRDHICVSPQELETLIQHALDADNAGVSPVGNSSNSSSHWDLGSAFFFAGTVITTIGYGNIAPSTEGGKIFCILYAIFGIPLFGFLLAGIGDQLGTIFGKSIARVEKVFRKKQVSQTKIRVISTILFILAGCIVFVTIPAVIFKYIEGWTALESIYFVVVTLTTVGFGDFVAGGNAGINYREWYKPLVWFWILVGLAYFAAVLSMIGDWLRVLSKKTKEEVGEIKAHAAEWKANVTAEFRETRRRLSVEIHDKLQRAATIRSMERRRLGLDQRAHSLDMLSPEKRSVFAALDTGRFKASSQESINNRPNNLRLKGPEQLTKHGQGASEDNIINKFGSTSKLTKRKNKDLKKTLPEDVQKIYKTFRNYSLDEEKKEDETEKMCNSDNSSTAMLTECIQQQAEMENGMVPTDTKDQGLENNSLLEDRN
Briefly: TEVC recordings in Xenopus oocytes, K2P10.1. The data set is classed as cell-based, Murine. The method, boiled down:
as §2

The target in data set [2] is T6, K2P2.1 (TREK-1) (Mus musculus, UniProt P97438).
T6 sequence (P97438 1-411 isoform P97438-2): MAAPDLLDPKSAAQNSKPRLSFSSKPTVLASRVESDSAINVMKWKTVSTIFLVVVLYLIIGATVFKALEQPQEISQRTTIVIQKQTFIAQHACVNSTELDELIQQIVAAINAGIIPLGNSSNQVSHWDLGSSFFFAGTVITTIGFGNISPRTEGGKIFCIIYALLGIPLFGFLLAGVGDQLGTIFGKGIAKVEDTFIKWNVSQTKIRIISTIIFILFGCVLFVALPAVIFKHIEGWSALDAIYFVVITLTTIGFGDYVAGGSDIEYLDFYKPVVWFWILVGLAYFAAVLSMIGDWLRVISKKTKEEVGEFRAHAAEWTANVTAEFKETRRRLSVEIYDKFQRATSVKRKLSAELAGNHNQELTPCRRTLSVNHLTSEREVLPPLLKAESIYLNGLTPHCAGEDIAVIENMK
Briefly: TEVC recordings in Xenopus oocytes, K2P2.1. The data set is classed as cell-based, Murine. Conditions: 100 μM Ru360 applied to K2P2.1 (TREK-1). The procedure, abridged:
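Oocytes expressing murine wild-type channel were perfused with ND96 until current was stable, then with 100 μM Ru360 freshly prepared in ND96 and kept light-protected, until current stabilised again. Currents were elicited from a −80 mV hold by a 500 ms ramp −140 to +50 mV. Fractional block was corrected for basal current averaged from uninjected oocytes (n=14).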

The data set “crystal structure” concerns the molecule itself. In words: crystal structure.

For `CS(=O)(=O)Nc1ccc(C(=O)NCc2ccc(Cl)cc2Cl)cc1` [ML335], the EC50 was 14.3 ± 2.7 µM in the data set on K2P2.1 (TREK-1) [1] and 11.8 ± 2.3 µM on K2P2.1 I110D (read-out: EC50 (ML335) activation, TEVC).
For the molecule `N.N.N.N.N.N.N.N.N.N.N.N.N.N.[Cl-].[Cl-].[Cl-].[Cl-].[Cl-].[Cl-].[O-2].[O-2].[Ru+3].[Ru+3].[Ru+4]` [RuR, Ruthenium Red], the “ΔΔG coupling energy, double mutant cycle analysis of RuR binding” value at K2P2.1 I110D/N147D was -4.1 kcal/mol; at K2P2.1 I110D/N147E, -0.3 kcal/mol. For the same molecule, the “RuR inhibition fold weaker than that observed for K2P2.1 I110D” value on K2P2.1 I110E is ~ 50 fold.
Regarding Ru360, the “Ru360 IC50 fold weaker than that for RuR” value at K2P10.1 (TREK-2) and on K2P2.1 I110D was over 10 fold in each case. Further, the “Effect on channel current” value at K2P2.1 (TREK-1) [2] was “no effect”.

B1: K2P2.1 (TREK-1)CRYST I110D (domain or fragment, mouse, UniProt P97438-2 21-322, looked up)
chain: SFSSKPTVLASRVESDSAINVMKWKTVSTIFLVVVLYLIIGATVFKALEQPQEISQRTTIVIQREKFLRAHPCVSDQELDELIQQIVAADNAGIIPLGASSNQVSHWDLGSSFFFAGTVITTIGFGNISPRTEGGKIFCIIYALLGIPLFGFLLAGVGDQLGTIFGKGIAKVEDTFIKWNVSQTKIRIISTIIFILFGCVLFVALPAVIFKHIEGWSALDAIYFVVITLTTIGFGDYVAGGSDIEYLDFYKPVVWFWILVGLAYFAAVLSMIGDWLRVICKKTKEAVGEFRAHAAEWTANVT
As to B1, the binding result in “crystal structure” is “binds”.

For orientation: EC50 means the concentration giving half of the maximal effect.
